From publication PMC12215001 (Scientific Reports, 2025)

Assays:
N/P(14) cells [1] = assay: Western blot analysis; format: cell-based
In short: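 N/P(14) cells were treated two ways: a concentration series for 24–48 h, or 10 µM for 6–48 h. Lysis was in SDS buffer, followed by SDS-PAGE and PVDF blotting. Probes: caspases, PARP, a CK2 substrate consensus (pS/pT)DXE antibody, and phospho-Akt (S129)/Akt and phospho-XRCC1. Bands were normalized to GAPDH as fold of control. Mean±S.D., n = 3, one-way ANOVA with Dunnett.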

NTUB1 cells = assay: SRB assay, cell growth inhibition; format: cell-based; settings: 48 h
In short: (§1)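 Cell lines: NTUB1 and N/P(14) in RPMI 1640, J82 in EMEM, and J82R (J82 adapted stepwise to 10 µM cisplatin); all in 10% FBS at 37 °C, 5% CO2, passage <10, mycoplasma-tested. SV-HUC-1 was grown in F12K. Cells were treated 48 h in 96-well plates, then TCA-fixed (10%) and stained with 0.4% SRB. After 1% acetic acid washes, dye was dissolved in 10 mM Tris base and read at 515 nm. GI50 = concentration giving 50% growth inhibition.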

[2] = tested on: N/P(14) cells (cisplatin-resistant subline of NTUB1); assay: SRB assay, cell growth inhibition; format: cell-based
In short: as §1

J82 cells = assay: SRB assay, cell growth inhibition; format: cell-based; settings: 48 h
In short: as §1

[3] = tested on: J82R cells (cisplatin-resistant subline of J82); assay: SRB assay, cell growth inhibition; format: cell-based; settings: 48 h
In short: as §1

[4] = tested on: SV-HUC-1 cells (normal uroepithelial); assay: SRB assay, cell growth inhibition; format: cell-based; settings: SV-HUC1, 48 h
In short: as §1

CK2α = CK2α (Homo sapiens, UniProt P68400); assay: In vitro CK2α kinase activity assay; format: biochemical; settings: 10-dose, threefold serial dilution starting at 100 µM, 10 µM ATP
N/P(14) cells [5] = assay: SRB assay, combination index; format: cell-based; settings: 48 h, CI below one indicates synergism
In short: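 N/P(14) cells got doxorubicin or mitomycin C, with or without test compound, for 48 h. Growth was measured by SRB staining: TCA fixation, 1% acetic acid wash, Tris solubilization, absorbance at 515 nm. Combination index was computed from the combined dose–effect data; CI < 1 taken as synergism.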

N/P(14) cells [6] = assay: Cell cycle analysis, propidium iodide staining and flow cytometry; format: cell-based; settings: 24-48 h, time- and concentration-dependent
N/P(14) cells [7] = assay: RT-qPCR and Western blot of base excision repair genes; format: cell-based; settings: 5 µM, 24 h (RT-qPCR)
In short: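 For mRNA, cells got 5 µM test compound for 24 h. RNA was taken by TRIzol with 1-bromo-3-chloropropane phase separation and isopropanol precipitation, reverse-transcribed, then run by green-dye qPCR with gene-specific primers (n = 3, unpaired two-tailed t-test). Protein levels were read by western blot, with band densities normalized to GAPDH.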

J82R cells = assay: Western blot analysis; format: cell-based; settings: 24-48 h
In short: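 J82R cells got the indicated test compound concentrations for 24–48 h. Proteins were extracted in SDS lysis buffer, run on SDS-PAGE, transferred to PVDF, and probed for caspase-3, -8, -9 and PARP. Band densities were normalized to GAPDH and expressed as fold of untreated control. Mean±S.D., n = 3–4, one-way ANOVA with Dunnett's test.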

CK2α, sequence (P68400 whole entry): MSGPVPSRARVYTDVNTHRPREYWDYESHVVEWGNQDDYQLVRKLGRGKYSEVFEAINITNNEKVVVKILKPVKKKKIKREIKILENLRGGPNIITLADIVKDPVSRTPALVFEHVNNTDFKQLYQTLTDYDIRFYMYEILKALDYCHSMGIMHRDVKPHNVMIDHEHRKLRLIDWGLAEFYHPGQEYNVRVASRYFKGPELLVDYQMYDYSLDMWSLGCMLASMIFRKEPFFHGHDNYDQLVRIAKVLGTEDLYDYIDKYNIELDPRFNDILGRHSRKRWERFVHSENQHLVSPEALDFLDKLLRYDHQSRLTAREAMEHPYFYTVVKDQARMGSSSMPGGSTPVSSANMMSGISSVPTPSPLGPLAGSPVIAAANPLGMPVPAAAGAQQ

O=C(O)c1ccc2c(c1)nc(Nc1cccc(Cl)c1)c1ccncc12 [CX-4945, reference compound] was tested, and the PARP cleavage (N/P(14) cells [1]; 24 h) was “increased” and the “phosphorylation of the downstream targets Akt and XRCC1” value (N/P(14) cells [1]; 24 h, concentration-dependent) was “decreased”.

With N.N.[Cl][Pt][Cl] [cisplatin, reference compound] the GI50 (NTUB1 cells) was 7.89 µM, the GI50 ([2]; N/P(14) cells, 48 h, SRB assay) was 47.4 µM and the GI50 (J82 cells) was 2580 nM. It also gave a GI50 ([3]; J82R cells, SRB assay) of 9.47 µM.

Molecule O=c1cc(-c2ccc(Oc3c(O)cc4oc(-c5ccc(O)cc5)cc(=O)c4c3O)cc2)oc2cc(O)cc(O)c12 [Hinokiflavone] has a GI50 ([2]; NTUB1, 48 h) of 1.48 µM, a GI50 [3] of 0.98 µM and a GI50 [4] of 4.09 µM. The CK2α kinase activity (CK2α) was “inhibited CK2α activity in a concentration-dependent manner”, the “combination index (CI)” value (N/P(14) cells [5]; HNK with doxorubicin) was “below 1” and the “combination index (CI)” value (N/P(14) cells [5]; HNK with mitomycin C) was “below 1”. The “cleavage of caspase-3, caspase-8, caspase-9, and PARP” value (N/P(14) cells [1]; 24-48 h) was “enhanced”, the “phosphorylation of the CK2 substrate consensus sequence ((pS/pT)DXE)” value (N/P(14) cells [1]; 24 h and 48 h, concentration-dependent) was “suppressed” and the “accumulation of cells in the sub-G1 phase” value (N/P(14) cells [6]) was “significantly increased”. For the same molecule, the “mRNA and protein levels of MUTYH, OGG1, and XRCC1” value (N/P(14) cells [7]) was “reduced” and the “cleavage of caspase-3, caspase-8, caspase-9, and PARP” value (J82R cells) was “enhanced”.
